Tissue distribution, Total radioactivity and Total urine activity data for two compounds are collected here from ChEMBL document CHEMBL1123716, “Synthesis and tumor uptake of 5-halo-1-(2'-fluoro-2'-deoxy-beta-D-ribofuranosyl)[2-14C]uracils” (J Med Chem, 1987).

In series [1] the test system is Mus musculus. Put plainly: Tissue distribution in BDF1 female mice bearing an implanted lewis lung tumor after intravenous injection in muscle at 0.25 h. In kind it is ADME, organism-based. As to conditions: in vivo. The essentials: (§1)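 Female BDF₁ mice (18–20 g) carrying transplanted Lewis lung tumor received 23–193 kBq of the [2-¹⁴C]-labeled nucleoside in normal saline via tail vein. The compound was stored as a dry film and reconstituted just before use. Animals were killed at set times, and tissue ¹⁴C was measured by combustion and liquid scintillation. Values are mean ± SD % injected dose per gram of wet tissue, n = 6.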

The subject of series [2] is Mus musculus. The experiment in a line: Tissue distribution in BDF1 female mice bearing an implanted lewis lung tumor after intravenous injection in skin at 0.25 h. Format: ADME, organism-based, Skin of body. As to conditions: in vivo. An outline of the steps: as §1
Series [3] deals with Mus musculus. Put plainly: Tissue distribution in BDF1 female mice bearing an implanted lewis lung tumor after intravenous injection in skin at 2 h. As to conditions: in vivo. In kind it is ADME, organism-based, Skin of body. An outline of the steps:
as §1

The subject of series [4] is Mus musculus. The experiment in a line: Tissue distribution in BDF1 female mice bearing an implanted lewis lung tumor after intravenous injection in spleen at 0.25 h. Format: ADME, organism-based. Conditions: in vivo. The essentials: as §1
Series [5] deals with Mus musculus. The experiment in a line: Tissue distribution in BDF1 female mice bearing an implanted lewis lung tumor after intravenous injection in stomach at 0.25 h. In kind it is ADME, organism-based. Conditions: in vivo. An outline of the steps:
as §1

Series [6] relates to Mus musculus. The experiment in a line: Tissue distribution in BDF1 female mice bearing an implanted lewis lung tumor after intravenous injection in muscle at 0.25 h. In kind it is ADME, organism-based. As to conditions: in vivo. The essentials: as §1
In series [7] the test system is Mus musculus. The experiment in a line: Tissue distribution in BDF1 female mice bearing an implanted lewis lung tumor after intravenous injection in skin at 0.25 h. As to conditions: in vivo. Format: ADME, organism-based, Skin of body. An outline of the steps: as §1
The test system of series [8] is Mus musculus. The experiment in a line: Tissue distribution in BDF1 female mice bearing an implanted lewis lung tumor after intravenous injection in skin at 2 h. In kind it is ADME, organism-based, Skin of body. Conditions: in vivo. An outline of the steps:
as §1

The test system of series [9] is Mus musculus. Put plainly: Tissue distribution in BDF1 female mice bearing an implanted lewis lung tumor after intravenous injection in spleen at 0.25 h. In kind it is ADME, organism-based. Conditions: in vivo. An outline of the steps:
as §1

The test system of series [10] is Mus musculus. Put plainly: Tissue distribution in BDF1 female mice bearing an implanted lewis lung tumor after intravenous injection in bone at 0.25 h. Conditions: in vivo. Format: ADME, organism-based. An outline of the steps: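 Female BDF1 mice (18–20 g) with implanted Lewis lung tumor received the 2-14C compound by tail vein, 23–193 kBq in normal saline, reconstituted from a dry film just before use. Animals were killed at set times and tissues taken for 14C counting by combustion and liquid scintillation. Values are percent injected dose per gram wet tissue, mean ± standard deviation, six animals.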

For series [11], the system named is Mus musculus. Put plainly: Tissue distribution in BDF1 female mice bearing an implanted lewis lung tumor after intravenous injection in stomach at 0.5 h. In kind it is ADME, organism-based. Conditions: in vivo. The essentials: as §1
Series [12] relates to Mus musculus. The experiment in a line: Tissue distribution in BDF1 female mice bearing an implanted lewis lung tumor after intravenous injection in tumor at 1 h. As to conditions: in vivo. Format: ADME, organism-based. An outline of the steps: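 Female BDF1 mice (18–20 g) carrying a transplanted Lewis lung tumor were given 23–193 kBq of the [2-14C]-labelled nucleoside in normal saline by tail vein. Animals were killed at set times. Tissue 14C was counted by liquid scintillation, after combustion or directly. Values are percent of injected dose per gram wet tissue, as mean ± standard deviation of six animals.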

The test system of series [13] is Mus musculus. Put plainly: Radioactive constituent of 5-fluorouracil in urine at 4 hr time interval after intravenous injection into BDF1 female mice bearing lewis lung tumor. In kind it is ADME, organism-based. Conditions: in vivo. An outline of the steps: (§2)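 Radiolabeled nucleoside given in normal saline by tail vein, 23–193 kBq per mouse, to female BDF1 mice (18–20 g) carrying transplanted Lewis lung tumor. Urine was collected when the animals were killed. Components were identified by reverse-phase HPLC with UV at 256 nm on urine spiked with reference compounds, matched to liquid scintillation counts of the eluate. Each is reported as a percent of total urine radioactivity.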

The subject of series [14] is Mus musculus. The experiment in a line: Radioactive constituent of 5-fluorouracil in urine at 8 hr time interval after intravenous injection into BDF1 female mice bearing lewis lung tumor. Format: ADME, organism-based. As to conditions: in vivo. The essentials: as §2
Series [15] relates to Mus musculus. Put plainly: Radioactive constituent of other in urine at 0.5 hr time interval after intravenous injection into BDF1 female mice bearing lewis lung tumor. Conditions: in vivo. In kind it is ADME, organism-based. The essentials: as §2
Series [16] has as its system Mus musculus. The experiment in a line: Radioactive constituent of other in urine at 2 hr time interval after intravenous injection into BDF1 female mice bearing lewis lung tumor. As to conditions: in vivo. In kind it is ADME, organism-based. An outline of the steps: as §2
Series [17] relates to Mus musculus. Put plainly: Radioactive constituent of other in urine at 8 hr time interval after intravenous injection into BDF1 female mice bearing lewis lung tumor. As to conditions: in vivo. In kind it is ADME, organism-based. The essentials:
as §2

Series [18] has as its system Mus musculus. The experiment in a line: Radioactive constituent in urine at 0.5 hr time interval after intravenous injection into BDF1 female mice bearing lewis lung tumor. In kind it is ADME, organism-based. Conditions: in vivo. The essentials:
as §2

The test system of series [19] is Mus musculus. Put plainly: Radioactive constituent in urine at 4 hr time interval after intravenous injection into BDF1 female mice bearing lewis lung tumor. Format: ADME, organism-based. As to conditions: in vivo. An outline of the steps:
as §2

Series [20] deals with Mus musculus. Put plainly: Radioactive constituent in urine at 8 hr time interval after intravenous injection into BDF1 female mice bearing lewis lung tumor. In kind it is ADME, organism-based. As to conditions: in vivo. The essentials:
as §2

Series [21] concerns Mus musculus. The experiment in a line: Radioactive constituent of uracil in urine at 0.5 hr time interval after intravenous injection into BDF1 female mice bearing lewis lung tumor. In kind it is ADME, organism-based. As to conditions: in vivo. An outline of the steps:
as §2

For series [22], the system named is Mus musculus. Put plainly: Radioactive constituent of uracil in urine at 2 hr time interval after intravenous injection into BDF1 female mice bearing lewis lung tumor. As to conditions: in vivo. In kind it is ADME, organism-based. The essentials: as §2
Series [23] relates to Mus musculus. The experiment in a line: Radioactive constituent of uracil in urine at 4 hr time interval after intravenous injection into BDF1 female mice bearing lewis lung tumor. Format: ADME, organism-based. As to conditions: in vivo. An outline of the steps:
as §2

In series [24] the test system is Mus musculus. Put plainly: Radioactive constituent of uracil in urine at 8 hr time interval after intravenous injection into BDF1 female mice bearing lewis lung tumor. Format: ADME, organism-based. Conditions: in vivo. The essentials: as §2
Series [25] can be described thus: Total urine activity excreted at 0.5 hr was estimated from the measurement of loss of tissue activity. In kind it is ADME, tissue-based.
A short description of series [26]: Total urine activity excreted at 2 hr was estimated from the measurement of loss of tissue activity. In kind it is ADME, tissue-based.
The nature of series [27]: Total urine activity excreted at 4 hr was estimated from the measurement of loss of tissue activity. In kind it is ADME, tissue-based.
Series [28] relates to Mus musculus. Put plainly: Radioactive constituent of other in urine at 4 hr time interval after intravenous injection into BDF1 female mice bearing lewis lung tumor. Format: ADME, organism-based. As to conditions: in vivo. The essentials:
as §2

Series [29] concerns Mus musculus. Put plainly: Radioactive constituent of 5-fluorouracil in urine at 2 hr time interval after intravenous injection into BDF1 female mice bearing lewis lung tumor. Conditions: in vivo.

Molecules are shown by their SMILES.

For the compound `O=c1[nH]c(=O)n([C@H]2O[C@@H](CO)[C@H](O)[C@H]2F)cc1Cl`, the Tissue distribution in series [1] is 1.48; in series [2] it was 2.24; in series [3], 0.13; in [4] it was 2.12; in series [5], 1.41.
Take `O=c1[nH]c(=O)n([C@H]2O[C@@H](CO)[C@H](O)[C@H]2F)cc1F`: the Tissue distribution turned out to be 2.48 in [6]; 3.3 in [7]; 0.06 in series [8]; 8.72 in series [9]; 1.69 in series [10]; 0.96 in series [11]. In series [12], this compound had a Tissue distribution of 2.24. In addition, the Total radioactivity stood at 16.3% in series [13]; 4.5% in [14]; 5% in series [15]; 5.4% in series [16]; 38.6% in series [17]; 90.7% in series [18]. Further, the Total radioactivity is recorded as 63.4% in series [19]; 52.4% in series [20]; 1.4% in series [21]; 3.3% in [22]; 7.3% in series [23]; 4.5% in series [24]. Also, the Total radioactivity in [28] amounted to 23%; in [29], 2.8%. The values for the Total urine activity in series [25], in [26] and in series [27] were 68%, 30% and 0.8%, respectively.
